Data: ChEMBL document CHEMBL3271993, “Synthesis and some pharmacological properties of five analogs of oxytocin having L-homocysteine in position 6” (J Med Chem, 1976)
Starred links: 1 amine or outer side, 2 acyl side, 3 side chain; linkers in the order of their positions; H or OH if unused. Positions of bridges follow the written chain, without caps; N, C: chain ends. Non-standard residues stand in square brackets, D forms with d. Residues, ends and D or L forms follow the SMILES beside them. hCys = N[C@@H](CCS)C(=O)O; X1 = O=C(CCCS[*:2])[*:1]; X2 = O=C(CS[*:2])[*:1]

Key:
[1] = target: T1, Oxytocin receptor (Rattus norvegicus) (UniProt P70536); test: Agonist activity at oxytocin receptor in rat uterus; type: tissue-based
T1 sequence (whole entry): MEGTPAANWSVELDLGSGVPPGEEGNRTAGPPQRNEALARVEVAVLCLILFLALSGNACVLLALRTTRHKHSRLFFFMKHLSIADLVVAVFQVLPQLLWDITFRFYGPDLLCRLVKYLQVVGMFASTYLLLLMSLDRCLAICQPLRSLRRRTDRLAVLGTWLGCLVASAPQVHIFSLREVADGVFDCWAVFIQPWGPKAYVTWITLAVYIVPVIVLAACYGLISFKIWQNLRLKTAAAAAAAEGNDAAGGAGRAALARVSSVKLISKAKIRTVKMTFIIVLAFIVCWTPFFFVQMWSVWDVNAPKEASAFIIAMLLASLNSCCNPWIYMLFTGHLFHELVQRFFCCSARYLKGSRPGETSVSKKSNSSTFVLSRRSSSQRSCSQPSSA
Procedure, shortened: (§1)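 Purified analogs tested against U.S.P. Agonist activity expressed as units per mg, given as mean potency ± standard error.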

[2] = Antagonist activity at oxytocin receptor in chicken assessed as inhibition of synthetic oxytocin-induced response by avian vasodepressor assay; parameters: species or system Gallus gallus
Procedure, shortened: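 Inhibitory potency given as pA2 (Schild): the negative log of the average molar antagonist concentration that reduces the response to 2x units of agonist to the level of x units of agonist.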

[3] = target: T2, Oxytocin receptor (Rattus norvegicus, UniProt P70536); test: Antagonist activity at oxytocin receptor in rat uterus assessed as inhibition of synthetic oxytocin-induced response treated 1.5 to 2 mins prior to oxytocin challenge; type: tissue-based; conditions: read-out: pA2 (converted)
T2 sequence (P70536 whole entry): T1 sequence (whole entry)
Procedure, shortened: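 Antagonist injected 1.5-2 min before synthetic oxytocin, giving any agonist response time to finish. Potency given as pA2 (Schild): the negative log of the average molar antagonist concentration that brings the response to 2x agonist units down to that of x units.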

[4] = organism: Gallus gallus; test: Agonist activity at oxytocin receptor in chicken by avian vasodepressor assay; procedure, shortened: as §1

| SMILES | Activity [1] [U/mg] | pA2 [2] | Kb [3] [nM] | Activity [4] [U/mg] |
| --- | --- | --- | --- | --- |
| CC[C@H](C)[C@@H]1NC(=O)[C@H](Cc2ccc(O)cc2)NC(=O)CCSSCC[C@@H](C(=O)N2CCC[C@H]2C(=O)N[C@@H](CC(C)C)C(=O)NCC(N)=O)NC(=O)[C@H](CC(N)=O)NC(=O)[C@H](CCC(N)=O)NC1=O | 22 | 7.57 | – | – |
| CC[C@H](C)[C@@H]1NC(=O)[C@H](Cc2ccc(O)cc2)NC(=O)[C@@H](N)CCSSCC[C@@H](C(=O)N2CCC[C@H]2C(=O)N[C@@H](CC(C)C)C(=O)NCC(N)=O)NC(=O)[C@H](CC(N)=O)NC(=O)[C@H](CCC(N)=O)NC1=O | – | 6.48 | 955 | – |
| CC[C@H](C)[C@@H]1NC(=O)[C@H](Cc2ccc(O)cc2)NC(=O)CCCSSCC[C@@H](C(=O)N2CCC[C@H]2C(=O)N[C@@H](CC(C)C)C(=O)NCC(N)=O)NC(=O)[C@H](CC(N)=O)NC(=O)[C@H](CCC(N)=O)NC1=O (YIQN[hCys]PLG-NH2; linker N-5 via X1) | 0.3 | 7.34 | 182 | – |
| CC[C@H](C)[C@@H]1NC(=O)[C@H](Cc2ccc(O)cc2)NC(=O)CSSCC[C@@H](C(=O)N2CCC[C@H]2C(=O)N[C@@H](CC(C)C)C(=O)NCC(N)=O)NC(=O)[C@H](CC(N)=O)NC(=O)[C@H](CCC(N)=O)NC1=O (YIQN[hCys]PLG-NH2; linker N-5 via X2) | 37 | – | – | 0.3 |
| CC[C@H](C)[C@@H]1NC(=O)[C@H](Cc2ccc(O)cc2)NC(=O)[C@@H](N)CSSCC[C@@H](C(=O)N2CCC[C@H]2C(=O)N[C@@H](CC(C)C)C(=O)NCC(N)=O)NC(=O)[C@H](CC(N)=O)NC(=O)[C@H](CCC(N)=O)NC1=O | 12 | – | – | 0.2 |

Now from value to molecule:

| Activity [1] [U/mg] | pA2 [2] | Kb [3] [nM] | Activity [4] [U/mg] | SMILES |
| --- | --- | --- | --- | --- |
| 546 | – | – | 507 | CC[C@H](C)[C@@H]1NC(=O)[C@H](Cc2ccc(O)cc2)NC(=O)[C@@H](N)CSSC[C@@H](C(=O)N2CCC[C@H]2C(=O)N[C@@H](CC(C)C)C(=O)NCC(N)=O)NC(=O)[C@H](CC(N)=O)NC(=O)[C@H](CCC(N)=O)NC1=O |
| 803 | – | – | 975 | CC[C@H](C)[C@@H]1NC(=O)[C@H](Cc2ccc(O)cc2)NC(=O)CCSSC[C@H](C(=O)N2CCC[C@H]2C(=O)N[C@@H](CC(C)C)C(=O)NCC(N)=O)NC(=O)[C@H](CC(N)=O)NC(=O)[C@H](CCC(N)=O)NC1=O |
